These results are taken from ChEMBL document CHEMBL4330057, “Second generation of diazachrysenes: Protection of Ebola virus infected mice and mechanism of action” (Eur J Med Chem, 2019).

The subject of data set [1] is HeLa. Kind of data set: Induction of lysosomotropism in human HeLa cells infected with Ebolavirus assessed as increase in lysosome concentration in juxtanuclear region at 10 uM for 2 hrs by acridine orange staining based assay. It counts as functional, cell-based. A digest of the protocol:
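HeLa cells were pretreated with compound for 2 h, then given acridine orange for 30 min and washed. Red AO fluorescence in acidic compartments was imaged, and total intensity and average area were scored by high-content imaging. Eight wells per point, about 3000 cells/well, mean ± SD, representative of three independent experiments.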

Data set [2] deals with Zaire ebolavirus. Kind of data set: Antiviral activity against VSV pseudotyped Ebolavirus Mayinga expressing GFP infected in human HeLa cells assessed as inhibition of viral infection at 10 uM pre-incubated for 2 hrs followed by viral infection and measured after 8 hrs by cell mask deep red staining based assay. It counts as functional, organism-based. Conditions: 1976. Put shortly:
(§1)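 HeLa cells pretreated 2 h with compound, then infected with rVSV-EBOV-GP-GFP (8 h) or VSV-GFP (6 h), and stained with Cell Mask Deep Red. Relative inhibition = 1 minus (% GFP-expressing cells normalised to mock). Mean ± SD of three replicates, representative of three independent experiments.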

Data set [3] has as its system HeLa. Kind of data set: Induction of lysosomotropism in human HeLa cells infected with Ebolavirus assessed as increase in fluorescence intensity of acid compartments at 10 uM for 1 hr by Lysosensor DND189 staining based assay. It counts as functional, cell-based. Put shortly:
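HeLa cells were pretreated 1 h with compound (Bafilomycin A1 at 0.01 μM as acidification control), then stained with LysoSensor DND 189 for 10 min and washed. Live imaging at Ex/Em 443/505 nm. Fluorescence intensity per area was quantified by image analysis. Eight wells per point, about 3000 cells/well, mean ± SD, three independent experiments.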

Data set [4] addresses Cathepsin B (Homo sapiens) (UniProt P07858). The data set is described as follows: Inhibition of cathepsin B activity in human HeLa cells at 10 uM after 12 hrs by magic red substrate based fluorescence assay. It counts as cell-based. A digest of the protocol: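 HeLa cells were exposed to compound for 12 h, then given the Magic Red cathepsin B peptide reporter, washed, and imaged at Ex/Em 590/630. Total intensity and average area of red fluorescence were scored by high-content analysis. Eight wells per point, about 3000 cells/well, mean ± SD, three independent experiments.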

Data set [5] concerns Ebolavirus. Kind of data set: Antiviral activity against Ebolavirus H. sapiens-wt/1995/Kikwit-9510621 infected in human HeLa cells assessed as inhibition of viral infection pretreated for 2 hrs followed by viral infection and measured after 48 hrs by EboV GP immunostaining based high content imaging analysis. It counts as functional, organism-based.
A short description of data set [6]: Selectivity index, ratio of CC50 for human HeLa cells to EC50 for Ebolavirus H. sapiens-wt/1995/Kikwit-9510621 infected in human HeLa cells. It counts as toxicity, cell-based. Conditions: read-out: Ratio CC50/EC50.
Data set [7] can be described thus: Cytotoxicity against human HeLa cells after 2 hrs by high content imaging analysis. It counts as cell-based.
Data set [8] in a line: Apparent permeability from basolateral to apical side in MDCK cells. It counts as ADME, cell-based, Canis lupus familiaris. Conditions: dog. Put shortly: (§2)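 Apparent permeability measured in MDCK cell monolayers, apical→basolateral and basolateral→apical directions, three biological replicates.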
Data set [9] in a line: Apparent permeability from apical to basolateral side in MDCK cells. It counts as ADME, cell-based, Canis lupus familiaris. Conditions: dog. Put shortly:
as §2

Data set [10] is described as follows: Stability in plasma (unknown origin) after 1 hr at 37 degC. Conditions: read-out: Stability. It counts as ADME, cell-free. A digest of the protocol: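 Compound was incubated in plasma for 1 h at 37 °C, and the percent remaining was reported.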
The nature of data set [11]: Solubility of the compound in deionized water. It counts as physicochemical.
The subject of data set [12] is Zaire ebolavirus. The data set is described as follows: Antiviral activity against Ebolavirus Mayinga infected in Balb/c mouse assessed as protection against viral infection by measuring host survival at 10 mg/kg, ip administered 2 hrs prior to viral infection daily for 6 days and measured for 14 days relative to control. It counts as functional, 1976.
The subject of data set [13] is Zaire ebolavirus. The data set is described as follows: Antiviral activity against VSV pseudotyped Ebolavirus Mayinga expressing GFP infected in human HeLa cells assessed as inhibition of viral infection at 2 uM pre-incubated for 2 hrs followed by viral infection and measured after 8 hrs by cell mask deep red staining based assay. It counts as functional, organism-based. Conditions: 1976. Put shortly: as §1

The next data set concerns the target Cytochrome P450 2C19 (Homo sapiens, UniProt P33261). Kind of data set: Inhibition of CYP2C19 (unknown origin) using CEC as substrate. It counts as ADME. A digest of the protocol: (§3)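 CYP IC50 was taken from the net fluorescent signal after incubation at 37 °C for a set time with active cytochrome P450 enzyme and a fluorescent probe substrate.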
For data set [14], the system named is Vesicular stomatitis virus. Kind of data set: Antiviral activity against VSV expressing GFP infected in human HeLa cells assessed as inhibition of viral infection at 2 uM pre-incubated for 2 hrs followed by viral infection and measured after 6 hrs by cell mask deep red staining based assay. It counts as functional, organism-based. Put shortly: as §1
Data set [15] deals with Vesicular stomatitis virus. Kind of data set: Antiviral activity against VSV expressing GFP infected in human HeLa cells assessed as inhibition of viral infection at 50 uM pre-incubated for 2 hrs followed by viral infection and measured after 6 hrs by cell mask deep red staining based assay. It counts as functional, organism-based. Put shortly:
as §1

Data set [16] deals with T1, Cytochrome P450 3A4 (Homo sapiens, UniProt P08684). The data set is described as follows: Inhibition of CYP3A4 (unknown origin) using dibenzylfluorescein as substrate. It counts as ADME. Put shortly:
as §3

Data set [17] in a line: Solubility of the compound in pH 7.4 buffer by laser nephelometric method. It counts as physicochemical. Put shortly: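 Solubility at pH 7.4 was measured by laser nephelometry (light scattering), in triplicate.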
A short description of data set [18]: Half life in human liver microsomes. It counts as ADME, Microsome. A digest of the protocol: (§4)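 Substrate depletion with mouse or human liver microsomes, 1 h at 37 °C. Clearance (μL/min/mg) and half-life derived.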
In general terms: Liver microsomes are vesicles of endoplasmic reticulum, rich in cytochrome P450 enzymes.

The target of data set [19] is T1, Cytochrome P450 3A4. The data set is described as follows: Inhibition of CYP3A4 (unknown origin) using 7-benzyloxyquinoline as substrate. It counts as ADME. Put shortly:
as §3

Data set [20] can be described thus: Clearance in mouse liver microsomes after 1 hr. Conditions: read-out: CLH. It counts as ADME, Microsome. Put shortly: as §4
The next data set deals with Cytochrome P450 2D6 (Homo sapiens, UniProt P10635). The data set is described as follows: Inhibition of CYP2D6 (unknown origin) using 3-(2-(N, N-Diethyl-N-methylamino)ethyl)-7-Methoxy-4-Methylcoumarin as substrate. Conditions: read-out: INH. It counts as ADME. A digest of the protocol:
as §3

Data set [21] addresses T1, Cytochrome P450 3A4. The data set is described as follows: Inhibition of CYP3A4 (unknown origin) using 7-benzyloxy-4-trifluoromethylcoumarin as substrate. It counts as ADME. Put shortly: as §3
A short description of data set [22]: Clearance in human liver microsomes after 1 hr. It counts as ADME, Microsome. Conditions: read-out: CLH. A digest of the protocol: as §4
Data set [23] has as its system Vesicular stomatitis virus. The data set is described as follows: Antiviral activity against VSV expressing GFP infected in human HeLa cells assessed as inhibition of viral infection at 0.1 uM pre-incubated for 2 hrs followed by viral infection and measured after 6 hrs by cell mask deep red staining based assay. It counts as functional, organism-based. A digest of the protocol: as §1

Data set [24] is described as follows: Half life in mouse liver microsomes. It counts as ADME, Microsome. A digest of the protocol:
as §4

For data set [25], the system named is Zaire ebolavirus. The data set is described as follows: Antiviral activity against VSV pseudotyped Ebolavirus Mayinga expressing GFP infected in human HeLa cells assessed as inhibition of viral infection up to 50 uM pre-incubated for 2 hrs followed by viral infection and measured after 8 hrs by high content imaging analysis. It counts as functional, organism-based. Conditions: 1976. A digest of the protocol: as §1

The test system of data set [26] is Ebolavirus. Kind of data set: Antiviral activity against Ebolavirus. It counts as functional, organism-based. Conditions: Orthoebolavirus.
For data set [27], the system named is Ebolavirus. Kind of data set: Antiviral activity against Ebolavirus infected in mouse assessed as protection against viral infection at 30 mg/kg/day relative to control. It counts as functional.
The mark [28] stands for this setting: Orthoebolavirus, H. sapiens-wt/1995/Kikwit-9510621, HeLa.
Setting [29] is: Orthoebolavirus, H. sapiens-wt/1995/Kikwit-9510621, HeLa, read-out: EC50.

A word on the EC50: it is the concentration at which the effect is half-maximal. The EC90 is the concentration at which the effect reaches the 90% level. One may read the CC50 as the concentration at which the toxic effect on the cells reaches its halfway point. A low value points to greater toxicity to the cells. The Papp B→A is how fast a substance crosses the layer from the basolateral side. The term Papp A→B denotes how fast a substance crosses the layer from the apical side. What is called solubility is how much of the substance goes into solution per volume. Higher therefore signals much dissolved substance. In general, kinetic solubility refers to the concentration staying in solution when a stock, usually in DMSO, is diluted into the medium. By half-life is commonly meant the time needed for the level to fall by half in the phase considered. A higher half-life goes with slow loss.

The source made the active and inactive calls. Where only a bound is given, the exact number is not on record here.

T1 sequence (P08684 whole entry): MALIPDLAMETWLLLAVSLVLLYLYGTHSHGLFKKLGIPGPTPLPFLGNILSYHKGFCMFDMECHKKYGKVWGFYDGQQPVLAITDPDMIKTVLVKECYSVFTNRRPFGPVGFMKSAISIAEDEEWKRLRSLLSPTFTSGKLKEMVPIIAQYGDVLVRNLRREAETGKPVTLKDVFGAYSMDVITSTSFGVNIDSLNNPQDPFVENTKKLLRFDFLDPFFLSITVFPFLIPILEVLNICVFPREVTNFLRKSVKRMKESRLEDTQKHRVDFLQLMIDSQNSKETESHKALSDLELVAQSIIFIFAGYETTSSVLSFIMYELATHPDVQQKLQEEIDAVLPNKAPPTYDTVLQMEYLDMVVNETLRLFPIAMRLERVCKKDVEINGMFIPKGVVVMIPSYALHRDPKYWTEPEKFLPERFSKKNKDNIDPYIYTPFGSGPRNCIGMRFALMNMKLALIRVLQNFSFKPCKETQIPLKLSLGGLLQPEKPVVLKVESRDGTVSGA
Chain of Cytochrome P450 2C19 (P33261 whole entry): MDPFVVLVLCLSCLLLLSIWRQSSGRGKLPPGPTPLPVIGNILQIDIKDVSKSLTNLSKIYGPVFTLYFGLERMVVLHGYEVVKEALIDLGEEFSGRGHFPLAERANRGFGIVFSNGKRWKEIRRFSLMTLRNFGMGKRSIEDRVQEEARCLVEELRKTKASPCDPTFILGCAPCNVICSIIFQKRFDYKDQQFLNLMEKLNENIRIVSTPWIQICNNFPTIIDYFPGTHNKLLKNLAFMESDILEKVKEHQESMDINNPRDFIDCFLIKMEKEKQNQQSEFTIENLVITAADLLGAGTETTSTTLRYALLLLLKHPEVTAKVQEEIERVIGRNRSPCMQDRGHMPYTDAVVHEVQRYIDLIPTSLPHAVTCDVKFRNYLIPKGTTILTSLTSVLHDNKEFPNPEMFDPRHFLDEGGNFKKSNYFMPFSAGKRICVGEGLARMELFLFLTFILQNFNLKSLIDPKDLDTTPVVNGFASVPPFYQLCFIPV
Chain of Cytochrome P450 2D6 (P10635 whole entry): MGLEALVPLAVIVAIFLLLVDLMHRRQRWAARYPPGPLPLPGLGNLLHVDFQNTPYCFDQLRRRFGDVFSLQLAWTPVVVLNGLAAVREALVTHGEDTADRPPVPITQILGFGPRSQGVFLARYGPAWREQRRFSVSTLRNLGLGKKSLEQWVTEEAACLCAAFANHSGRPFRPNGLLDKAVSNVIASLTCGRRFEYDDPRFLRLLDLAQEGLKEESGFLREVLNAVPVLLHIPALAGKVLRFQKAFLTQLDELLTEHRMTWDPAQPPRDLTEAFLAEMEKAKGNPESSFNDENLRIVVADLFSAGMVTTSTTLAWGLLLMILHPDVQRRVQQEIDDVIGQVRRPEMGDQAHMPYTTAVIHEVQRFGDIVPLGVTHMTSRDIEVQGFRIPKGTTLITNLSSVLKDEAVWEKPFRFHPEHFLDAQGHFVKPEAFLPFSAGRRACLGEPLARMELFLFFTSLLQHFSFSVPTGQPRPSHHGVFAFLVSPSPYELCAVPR

`CCN(CC)Cc1cc(Nc2ccnc3cc(Cl)ccc23)ccc1O`: the outcome in the data set on HeLa [1] and with Zaire ebolavirus [2] was Active. Further, the outcome with HeLa [3] was inactive. For the same compound, the inhibition result in data set [4] was “inactive”.
In the case of `c1cnc2c(NCCCN3CCOCC3)ccnc2c1`, the concentration giving a half-maximal response (EC50) entry in the data set on Ebolavirus [5] is “Not Active”.
In the case of `OC(CNc1ccnc2c(NCC(O)CN3CCOCC3)ccnc12)CN1CCOCC1` (stereo not given), the EC50 entry in the data set on Ebolavirus [5] is “Not Active”.
Take `CCN(CC)CCCNc1ccnc2c1ccc1c2ccc2c(NCCN3CCOCC3)ccnc21`: in data set [6], the selectivity ratio is more than 12.6. In the data set with Ebolavirus [5] (setting [28]), the EC90 was 4.85 µM. The EC50 in the data set on Ebolavirus [5] (setting [29]) turned out to be 0.79 µM. The compound further yielded a CC50 at 2 h in data set [7] of more than 10 µM.
As for `CC(C)NCC(O)COc1cccc2ccccc12` (stereo not given) [PROPRANOLOL], the Papp B→A in [8] was 41.6 to 42.9 ×10⁻⁶ cm/s. For the same compound, the Papp A→B in [9] fell in the range of 37.7 to 39 ×10⁻⁶ cm/s.
Take `CCN(CC)CCCC(C)Nc1ccnc2c(NC(C)CCCN(CC)CC)ccnc12` (stereo not given): the remaining at 1 h in [10] was more than 85%. In data set [11], the solubility is not below 25 mg/mL. For the same compound, in the data set with Zaire ebolavirus [12], the Activity is reported as 40%. In data set [6], the selectivity ratio was more than 13. For the same compound, in the data set with Ebolavirus [5] (setting [28]), the EC90 worked out at 4.73 µM. Moreover, in the data set on Ebolavirus [5] (setting [29]), the concentration for a half-maximal effect (EC50) was determined as 0.78 µM. The outcome (in the data set on Zaire ebolavirus [13]; in data set [15]; in the data set with Zaire ebolavirus [25]) was Active. Further, the INH at Cytochrome P450 2C19 is 3.6 µM; on Cytochrome P450 3A4 [16], more than 10 µM; on Cytochrome P450 3A4 [19], more than 10 µM; at Cytochrome P450 3A4 [21], more than 10 µM. Further, the result in data set [14] and in data set [23] was inactive. In addition, the solubility (kinetic) in data set [17] is more than 0.05 mg/mL. In addition, the half-life in [18] was more than 60 min; in data set [24], 42 min. In addition, the microsomal CLint was 32.9 µL/min/mg in data set [20] and less than 23 µL/min/mg in [22]. For the same compound, the IC50 at Cytochrome P450 2D6 came to 8 µM. This compound displayed a CC50 at 2 h in [7] of more than 10 µM.
Consider `Clc1ccc2c(NCCCCNc3ccnc4cccnc34)ccnc2c1`, for which, in [6], the selectivity ratio was more than 8.7. In addition, the EC90 with Ebolavirus [5] (setting [28]) was found to be 13 µM. Further, in the data set on Ebolavirus [5] (setting [29]), the EC50 came out at 2.87 µM. In [7], this compound came in with a CC50 at 2 h of more than 25 µM.
The like results for `CCN(CC)CCNc1ccnc2c(NCCN(CC)CC)ccnc12` were, in that order, more than 1.8, 62.6 µM, 14.1 µM and more than 25 µM.
On to `NC(=O)c1nc(F)cnc1O`, for which, in the data set with Ebolavirus [26], the EC50 was determined as 67 µM. Moreover, in the data set on Ebolavirus [27], the Activity is 100%.
With `CCN(CC)CCCC(C)Nc1ccnc2cccnc12` (stereo not given), the half-maximal effective concentration (EC50) with Ebolavirus [5] (setting [29]) turned out to be 10 µM.
For `NCCCCNc1ccnc2c1ccc1c2ccc2c(NCCCCN)ccnc21`, the selectivity ratio in data set [6] was more than 1. In addition, the EC90 in the data set on Ebolavirus [5] (setting [28]) came out at 23.5 µM. For the same compound, in the data set with Ebolavirus [5] (setting [29]), the EC50 is 10 µM. In [7], this compound came in with a 50% cytotoxic concentration (CC50) at 2 h of more than 10 µM.
`CCN(CC)CCCNc1ccnc2cccnc12`: the 50% effective concentration (EC50) in the data set on Ebolavirus [5] (setting [29]) worked out at 10 µM.
